Assay results: ChEMBL document CHEMBL3785019, “Dihydropyrazole derivatives as telomerase inhibitors: Structure-based design, synthesis, SAR and anticancer evaluation in vitro and in vivo” (Eur J Med Chem, 2016); call rule not given here

What was measured:
[1] = Cytotoxicity against human MGC803 cells after 48 hrs by MTT assay; assay type: functional, cell-based, MGC-803
Summary of the method: (§1)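 Tumor cells in log phase in RPMI 1640 + 10% FBS, seeded at 3×10^4 cells mL-1 and incubated 24 h (37 °C, 5% CO2). Test samples added at pre-set concentrations (6 wells each), doxorubicin as reference; 48 h exposure. MTT (2.5 mg·mL-1 in PBS) added for 4 h, formazan dissolved in DMSO, A570 read.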

[2] = Cytotoxicity against human PC3 cells after 48 hrs by MTT assay; assay type: functional, cell-based, PC-3; summary of the method: as §1
HepG2 = experiment: Cytotoxicity against human HepG2 cells after 48 hrs by MTT assay; assay type: functional, cell-based; summary of the method: as §1
[3] = biological target: Telomerase reverse transcriptase (Homo sapiens, UniProt O14746); experiment: Inhibition of telomerase in human MGC-803 cells after 24 hrs by TRAP-PCR-ELISA assay; assay type: cell-based
Summary of the method: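 Cells lysed in RIPA on ice for 30 min; extract incubated with TRAP mix at 25 °C for 30 min, then 35 PCR cycles. Products hybridized to DIG probe, captured on streptavidin, detected with peroxidase anti-DIG at 490 nm; mean±SD.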

Bcap37 = experiment: Cytotoxicity against human Bcap37 cells after 48 hrs by MTT assay; assay type: functional, cell-based; summary of the method: as §1
[4] = Homo sapiens, MGC-803, 48 h, read-out: IC50
[5] = Homo sapiens, PC-3, 48 h, read-out: IC50
[6] = Homo sapiens, HepG2, 48 h, read-out: IC50
[7] = Homo sapiens, Bcap37, 48 h, read-out: IC50

Sequence of Telomerase reverse transcriptase (O14746 whole entry): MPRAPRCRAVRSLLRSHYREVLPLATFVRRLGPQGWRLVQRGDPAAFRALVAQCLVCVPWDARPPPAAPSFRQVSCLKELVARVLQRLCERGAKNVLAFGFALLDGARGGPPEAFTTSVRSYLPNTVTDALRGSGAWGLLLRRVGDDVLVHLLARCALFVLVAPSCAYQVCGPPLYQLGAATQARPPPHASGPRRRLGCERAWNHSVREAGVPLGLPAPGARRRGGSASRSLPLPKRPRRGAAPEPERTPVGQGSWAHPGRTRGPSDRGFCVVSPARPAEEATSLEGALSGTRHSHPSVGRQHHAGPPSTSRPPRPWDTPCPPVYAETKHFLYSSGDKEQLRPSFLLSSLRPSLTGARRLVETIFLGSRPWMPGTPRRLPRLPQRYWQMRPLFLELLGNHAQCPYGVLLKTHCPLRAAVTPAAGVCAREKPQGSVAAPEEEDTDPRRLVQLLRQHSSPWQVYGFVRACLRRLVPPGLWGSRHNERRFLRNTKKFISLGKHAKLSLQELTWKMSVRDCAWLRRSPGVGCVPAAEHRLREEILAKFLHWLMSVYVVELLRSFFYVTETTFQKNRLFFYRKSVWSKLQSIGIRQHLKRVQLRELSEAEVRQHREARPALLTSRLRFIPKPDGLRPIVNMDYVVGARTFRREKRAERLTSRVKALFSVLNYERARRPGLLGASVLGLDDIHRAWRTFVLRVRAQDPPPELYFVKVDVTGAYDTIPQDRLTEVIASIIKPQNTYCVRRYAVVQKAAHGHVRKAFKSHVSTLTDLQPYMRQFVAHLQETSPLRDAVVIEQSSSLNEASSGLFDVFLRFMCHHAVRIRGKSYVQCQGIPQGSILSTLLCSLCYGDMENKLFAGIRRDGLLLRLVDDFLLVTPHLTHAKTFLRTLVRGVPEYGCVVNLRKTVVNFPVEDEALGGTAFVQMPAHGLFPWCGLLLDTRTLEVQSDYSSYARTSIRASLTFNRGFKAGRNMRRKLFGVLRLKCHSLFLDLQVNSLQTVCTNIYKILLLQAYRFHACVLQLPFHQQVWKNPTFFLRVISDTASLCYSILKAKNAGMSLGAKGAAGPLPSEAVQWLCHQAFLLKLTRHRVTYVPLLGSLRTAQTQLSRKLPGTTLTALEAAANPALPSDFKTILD

Structure (SMILES) | IC50 [1, 4] [µM] | IC50 [2, 5] [µM] | IC50 (HepG2; [6]) [µM] | IC50 [3] [µM] | IC50 (Bcap37; [7]) [µM] | IC50 ([1]; mgc-803) | IC50 (HepG2; hepg2) | IC50 ([2]; pc-3) | IC50 (Bcap37; bcap37)
O=C(CN1CCOCC1)N1N=C(c2cc3ccccc3oc2=O)CC1c1ccccc1C(F)(F)F (configuration not stated) | 10 | 12.1 | 21 | 3.03 | 14.2 | – | – | – | –
CC1=NN(S(=O)(=O)c2ccc([N+](=O)[O-])cc2)C(c2cc(Cl)ccc2O)C1 (configuration not stated) | – | 44.2 | – | 41.2 | 52.3 | Not Active | Not Active | – | –
CCNCC(=O)N1N=C(c2cc3ccccc3oc2=O)CC1c1ccccc1 (configuration not stated) | 26.6 | 5.58 | 30.6 | 6.68 | 6.49 | – | – | – | –
O=C(c1ccccc1)N1N=C(c2cc3ccccc3oc2=O)CC1c1ccccc1 (configuration not stated) | 12.7 | 5.87 | 36.6 | 8.74 | 32.2 | – | – | – | –
CC[N+](C)(CC)CC(=O)N1N=C(C)CC1c1ccccc1OC (configuration not stated) | 3.32 | 4.17 | 3.67 | 3.44 | 5.15 | – | – | – | –
O=c1oc2ccccc2cc1C1=NN(S(=O)(=O)c2ccc([N+](=O)[O-])cc2)C(c2ccccc2)C1 (configuration not stated) | 41.2 | 46.6 | – | 31.3 | 37 | – | Not Active | – | –
CCCNCC(=O)N1N=C(c2cc3ccccc3oc2=O)CC1c1ccccc1 (configuration not stated) | 4.88 | 7.27 | 10.8 | 9.32 | 25.2 | – | – | – | –
CC(=O)Oc1ccccc1C1CC(C)=NN1C(=O)CN1CCCC1 (configuration not stated) | 6.51 | 6.21 | 5.09 | 6.3 | 5.21 | – | – | – | –
CC1=NN(C(=O)CN2CCN(C)CC2)C(c2ccccc2O)C1 (configuration not stated) | 7.85 | 11.8 | – | 2.1 | 6.21 | – | Not Active | – | –
C=CCN(CC=C)CC(=O)N1N=C(C)CC1c1cc(Br)ccc1O (configuration not stated) | 10.2 | 3.09 | 7.87 | 11.8 | 4.95 | – | – | – | –
CC(C)CNCC(=O)N1N=C(c2cc3ccccc3oc2=O)CC1c1ccccc1 (configuration not stated) | 29.7 | 1.92 | 9.97 | 3.17 | 6.3 | – | – | – | –
NC(=O)C1CCN(CC(=O)N2N=C(c3cc4ccccc4oc3=O)CC2c2ccccc2)CC1 (configuration not stated) | 21.5 | 8.31 | 19.3 | 31.2 | 18.5 | – | – | – | –
O=C(CN1CCC(Cl)CC1)N1N=C(c2cc3ccccc3oc2=O)CC1c1ccccc1 (configuration not stated) | – | – | – | 57.8 | 24.2 | Not Active | Not Active | Not Active | –
CCN(CC)CC(=O)N1N=C(c2cc3ccccc3oc2=O)CC1c1ccccc1 (configuration not stated) | 8.52 | 6.41 | 11.4 | 5.57 | 3.5 | – | – | – | –
CCCN(CCC)CC(=O)N1N=C(C)CC1c1cc(Br)ccc1O (configuration not stated) | 20.2 | 19 | 9.81 | 9.94 | 15.3 | – | – | – | –
CC(=O)Oc1ccccc1C1CC(C)=NN1C(=O)CN1CCCCC1C (configuration not stated) | 5.14 | 11.1 | – | 6.2 | 17.9 | – | Not Active | – | –
O=C(CN1CCC(c2ccccc2)CC1)N1N=C(c2cc3ccccc3oc2=O)CC1c1ccccc1 (configuration not stated) | – | – | – | 35.7 | – | Not Active | Not Active | Not Active | Not Active
CC1=NN(C(=O)COc2ccc(Cl)cc2)C(c2ccccc2O)C1 (configuration not stated) | – | 38.8 | – | 54.4 | – | Not Active | Not Active | – | Not Active

Structure (SMILES) | IC50 [1, 4] [µM] | IC50 [2, 5] [µM] | IC50 (HepG2; [6]) [µM] | IC50 [3] [µM] | IC50 (Bcap37; [7]) [µM] | IC50 ([1]; mgc-803) | IC50 (HepG2; hepg2) | IC50 ([2]; pc-3) | IC50 (Bcap37; bcap37)
CCCCCCN(CCCCCC)CC(=O)N1N=C(c2cc3ccccc3oc2=O)CC1c1ccccc1C(F)(F)F (configuration not stated) | 6.87 | 6.03 | 12 | 4.77 | 12.2 | – | – | – | –
CC(=O)Oc1ccccc1C1CC(C)=NN1C(=O)CN1CCC(C(C)=O)CC1 (configuration not stated) | 4.12 | 6.8 | 7.8 | 3.54 | 20.1 | – | – | – | –
CC1=NN(C(=O)CCl)C(c2cc(Br)ccc2O)C1 (configuration not stated) | 13.5 | 8.89 | 16.3 | 3.17 | 32.3 | – | – | – | –
CC(=O)Oc1ccccc1C1CC(C)=NN1C(=O)CN1CCCCC1 (configuration not stated) | 4.89 | 4.07 | 19 | 2.12 | 12.8 | – | – | – | –
CC1=NN(C(=O)CCc2ccccc2)C(c2ccccc2O)C1 (configuration not stated) | 24.1 | 9.38 | 20.6 | 11 | 25.7 | – | – | – | –
CCC(=O)N1N=C(C)CC1c1cc(Br)cc(Br)c1O (configuration not stated) | 38.6 | 28.6 | 41.4 | 18.1 | 40.1 | – | – | – | –
CC1=NN(C(=O)CN2CCCC2)C(c2ccccc2O)C1 (configuration not stated) | 17.9 | 6.67 | 5.54 | 5.44 | 5.35 | – | – | – | –
CC1=NN(C(=O)CN2CCN(C(=O)OC(C)(C)C)CC2)C(c2ccccc2O)C1 (configuration not stated) | 17.6 | 3.44 | 5 | 6.77 | 6.74 | – | – | – | –
COc1ccccc1C1CC(C)=NN1C(=O)CN1CCC(OC)CC1 (configuration not stated) | 9.55 | 27.2 | 22 | 8.4 | 18.8 | – | – | – | –
COc1ccccc1C1CC(C)=NN1C(=O)C[N+]1(C)CCCC1 (configuration not stated) | 12.2 | 11.2 | 32.2 | 11 | 9.98 | – | – | – | –
O=C(c1ccccc1Cl)N1N=C(c2cc3ccccc3oc2=O)CC1c1ccccc1 (configuration not stated) | 6.64 | 6.37 | 5.44 | 13.1 | 9.3 | – | – | – | –
CC(C)NCC(=O)N1N=C(c2cc3ccccc3oc2=O)CC1c1ccccc1 (configuration not stated) | 10.3 | 1.87 | 6 | 3.52 | 2.21 | – | – | – | –
CCC(=O)N1N=C(c2cc3ccccc3oc2=O)CC1c1ccccc1 (configuration not stated) | 5.3 | 4.37 | 9.61 | 3.63 | 46.3 | – | – | – | –
COc1ccccc1C1CC(C)=NN1C(=O)CN(C(C)C)C(C)C (configuration not stated) | 21.5 | 5.2 | 8.4 | 14.2 | 34.2 | – | – | – | –
CC(C)(C)OC(=O)N1CCN(CC(=O)N2N=C(c3cc4ccccc4oc3=O)CC2c2ccccc2)CC1 (configuration not stated) | – | 36.4 | 28.4 | – | 29.7 | Not Active | – | – | –
CC1=NN(C(=O)CCl)C(c2cc(Br)cc(Br)c2O)C1 (configuration not stated) | 4.91 | 5.82 | 3.35 | 3.68 | 51.1 | – | – | – | –
CC1=NN(C(=O)c2ccc(C)cc2)C(c2cc(Br)ccc2O)C1 (configuration not stated) | 21 | 41.2 | 23.2 | – | 32.6 | – | – | – | –
CC1CCCCN1CC(=O)N1N=C(c2cc3ccccc3oc2=O)CC1c1ccccc1 (configuration not stated) | – | 36.3 | – | – | – | Not Active | Not Active | – | Not Active
